RGS4 inh: human RGS4 inhibition; P49798; HEK293 M3R/RGS4 inducible, Fluo-4 calcium flux; hits give high values; triggered by carbachol at its EC20; B-score at 10 µM; actives 0.45% (n = 310,000);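 active = B-score, a plate-corrected calcium signal, over three deviations above library mean, with baseline fluorescence within five deviations of library mean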;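 note: RGS4 expression induced by doxycycline in cells with stable M3 receptor; B-score is computed from the integrated fluorescence ratio over baseline after carbachol; higher B-score means a larger calcium signal and so more RGS4 inhibition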
Target sequence (P49798 whole entry, looked up): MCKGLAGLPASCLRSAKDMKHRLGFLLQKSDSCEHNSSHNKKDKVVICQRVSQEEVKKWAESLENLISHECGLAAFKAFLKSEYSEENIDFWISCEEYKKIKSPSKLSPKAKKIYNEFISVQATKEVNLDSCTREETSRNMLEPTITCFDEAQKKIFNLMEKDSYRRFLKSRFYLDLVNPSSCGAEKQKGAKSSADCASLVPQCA
MrgX1 PAM: human MrgX1 positive allosteric modulation, primary screen | B-score at 10 µM | MrgX1-HEK293, Fluo-4 calcium flux, FDSS; hits give high values | AID 588675 | actives 0.63% (n = 310,000) | Q96LB2;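 active = plate-corrected calcium response at least 3 library SD above typical, normal starting fluorescence, not activating the receptor alone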;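 note: compound read alongside a low EC10 to EC30 dose of BAM8-22 agonist; peak minus trough fluorescence over baseline measured at the second addition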
RGS4 pot: potentiators or activators of RGS4 | actives 0.92% (n = 310,000) | B-score at 10 µM | HEK293 M3R/inducible RGS4, carbachol calcium flux Fluo4; hits give low values | AID 463111;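 active = B-score of the integrated calcium signal more than 4 SD below the library mean, with starting fluorescence not abnormally high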;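 note: negative B-score means reduced calcium response which marks RGS4 activation or potentiation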
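Material: Inducible-RGS4 HEK293 cells carrying M3 receptor; also added: carbachol at ECmax as muscarinic agonist stimulus; incubation: compound preincubation 20 min at room temperature before agonist; signal: Fluo4-AM (2 µM) calcium-flux fluorescence, kinetic read; measure: integrated calcium ratio converted to B score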
MrgX1 ag: human MrgX1 receptor agonism, primary screen; Q96LB2; MrgX1-HEK293 cells, Fluo-4 calcium fluorescence, agonist mode; hits give high values; B-score at 10 µM; actives 0.44% (n = 310,000); AID 588627;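 active = calcium response B-score plate-corrected fluorescence ratio at least 3 library SD, with starting fluorescence B-score inside 5 SD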
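Material: HEK293 cells stably expressing human MrgX1 receptor | Quantity: 15,000 cells per well | Times: Cells plated overnight, dye loaded 0.5 h 37 °C, 0.5 h room temperature | Measured by: Kinetic Fluo-4 NW fluorescence of intracellular calcium | Control set: Positive and negative controls per plate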
MrgX1 antag: blocks BAM8-22 activation of human MrgX1 receptor; Q96LB2; MRGX1-HEK293 calcium flux, Fluo-4, BAM8-22 antagonism; hits give low values; B-score at 10 µM; actives 1.3% (n = 310,000);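 active = calcium-response B-score plate-corrected more than 3 library SD below zero, starting fluorescence within 5 deviations, no agonist response on first addition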;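 note: peak minus trough fluorescence over baseline after final BAM8-22 challenge near maximal dose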
RGS4 activ val: confirmation of RGS4 activators. HEK293 M3R/RGS4 inducible, carbachol calcium flux Fluo4. shares compounds with RGS4 pot. actives 89% (n = 1,100). AID 602282. inhibition, % at 10 µM;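 active = inhibition above 3 SD of the buffer control wells, cut at about 41% in these data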;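 note: signal is the integrated peak-minus-minimum Fluo4 fluorescence over baseline ratio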
M3R Ca counter: RGS4 activator counter-screen hit in non-induced cells; inhibition, % at 10 µM; AID 602283; shares compounds with RGS4 pot; HEK293 M3R non-induced RGS4, Fluo4 calcium flux; after carbachol challenge at its EC90; actives 82% (n = 1,100);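 active = inhibition exceeding 3 SD of buffer-only control wells, cut at about 26% in these data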;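 note: percent drop in integrated peak-minus-baseline over baseline Fluo4 ratio after carbachol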
Starred values were filed as active, the others as inactive; i = inactive; x = not tested or not shown. In the library only some 3.5% were active in any assay of this set; here they are far more common.

SMILES	RGS4 inh	MrgX1 PAM	RGS4 pot	MrgX1 ag	MrgX1 antag	RGS4 activ val	M3R Ca counter
OC1(C#CCCN2CCCCC2)c2ccccc2-c2ccccc21	i	i	-8.7*	i	i	92*	60*
OCC1(Cc2ccccc2C(F)(F)F)CCN(Cc2ccccc2)CC1	i	i	i	i	i	x	x
Cc1nc(N2CCN(Cc3ccccc3)CC2)nc2c1C(=O)CC(c1ccco1)C2 (configuration not stated)	i	i	-8.4*	i	i	0	0
COc1ccc(CC(=O)Nc2cccc(-c3nnc(-c4ccccc4)o3)c2)cc1OC	i	x	-9*	x	x	93*	81*
CC(C)Cn1c(-c2csc3c2CCCC3)n[nH]c1=S	i	i	-8*	i	i	94*	67*
Cn1ccnc1C1CCCCN1Cc1nc(-c2ccc3c(c2)OCO3)no1 (configuration not stated)	i	i	-7.8*	i	i	86*	62*
CC(C)Nc1nnc(SCC(=O)Nc2ccc3c(c2)C(=O)c2ccccc2C3=O)s1	i	i	-11*	i	i	88*	45*
O=[N+]([O-])c1ccc(NC2CCCC2)cc1	i	i	i	i	i	x	x
CC(=O)N(c1ccc(Cl)cc1)c1cn(C(C)=O)c2ccccc12	i	i	i	i	i	x	x
O=[N+]([O-])c1cc([N+](=O)[O-])c(Oc2ccc(F)cc2)cc1NN1CCCCC1	i	i	i	i	i	x	x
COc1ccccc1N1CCN(C(=O)c2ccc3c(Cl)c4c(nc3c2)CCCC4)CC1	i	i	-9.7*	i	i	86*	79*
CCCCc1n[nH]c(=S)n1Cc1ccc(C)cc1	i	i	-8.3*	i	i	72*	29*
Cc1nc2ccccc2n1CCOc1ccccc1	i	i	i	i	i	x	x
Cc1nc(N2CCN(Cc3ccccc3)CC2)nc2c1C(=O)CC(C)C2 (configuration not stated)	i	i	i	i	i	x	x
CN(CC#CC(O)(c1ccccc1)c1ccccc1)C(C)(C)C	i	i	-10*	i	i	94*	91*
O=C(OCC(=O)N1CCN(c2ccccc2)CC1)c1ccc(O)cc1O	i	i	i	i	i	x	x
O=C(/C=C/c1ccc(OCCCF)cc1)N1CCOCC1	i	i	i	i	i	x	x
COc1cccc(/C=N/n2c(-c3n[nH]c4c3CCC4)n[nH]c2=S)c1O	i	i	-9.1*	i	i	94*	93*
N#Cc1c(N)n(-c2ccccc2)c(=O)c2cc([N+](=O)[O-])ccc12	i	i	i	i	i	x	x
COC(=O)c1sc(-c2ccc(Cl)cc2)cc1NC(=O)CSCC(=O)O	i	i	i	i	i	x	x
CN1CCN(C2=Cc3ccccc3Sc3cc(F)ccc32)CC1	i	8.2*	-12*	i	i	92*	94*
O=C(O)CCC(=O)N(Cc1ccco1)C1CC(=O)N(c2ccccc2)C1=O (configuration not stated)	i	i	i	i	i	x	x
CSc1nnc2n(C)c3c(c(=O)n12)C1(CCCC1)Cc1ccccc1-3	i	i	i	i	i	x	x
CCCCOc1ccc(Br)cc1CSC(=N)N	i	x	i	x	x	x	x
Nc1ccc2c(c1)C(=O)C(=O)c1ccccc1-2	i	i	-8.7*	i	i	68*	48*
COc1cc2c(cc1OC)CN(CC(=O)Nc1ccc(C)c(S(=O)(=O)N3CCOCC3)c1)CC2	i	i	i	i	i	x	x
CC(C)N1C(=O)CCC1C(=O)O (configuration not stated)	i	i	i	i	i	x	x

Source: PubChem BioAssay (Johns Hopkins Ion Channel Center)
